Assay [1] has as its target T1, Adenosine receptor A1 (Homo sapiens) (UniProt P30542).
T1 sequence (whole entry): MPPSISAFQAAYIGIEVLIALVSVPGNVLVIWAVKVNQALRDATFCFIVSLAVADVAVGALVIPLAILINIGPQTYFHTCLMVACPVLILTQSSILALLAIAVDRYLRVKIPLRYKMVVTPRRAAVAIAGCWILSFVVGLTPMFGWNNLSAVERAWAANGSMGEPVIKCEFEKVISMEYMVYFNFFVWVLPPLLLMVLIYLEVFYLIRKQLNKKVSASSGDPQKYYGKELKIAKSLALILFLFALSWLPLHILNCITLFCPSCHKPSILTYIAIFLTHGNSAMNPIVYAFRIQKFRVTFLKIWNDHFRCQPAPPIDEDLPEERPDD
Description: Displacement of [3H]DPCPX from human Adenosine A1 receptor expressed in CHO cells at 1 uM after 60 mins. Type of assay: cell-based. The gist of the method: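 Competition binding on membranes from CHO cells expressing human A1, labelled with 2 nM [3H]DPCPX. Non-specific binding was defined with 10 µM R-PIA, and incubation was at 25 °C for 60 min. The value is percent inhibition of specific binding at 1 µM test compound (n = 2, average).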

Assay [2] concerns the target Adenosine receptor A2a (Homo sapiens) (UniProt P29274). In words: Displacement of [3H]ZM241385 from human Adenosine A2A receptor expressed in HeLa cells at 1 uM after 30 mins. Type of assay: cell-based. The gist of the method:
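Membranes from HeLa cells expressing human A2A were labelled with 3 nM [3H]ZM241385, with non-specific binding defined by 50 µM NECA, and incubated at 25 °C for 30 min. The value is percent displacement of specific binding at 1 µM test compound (n = 2).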

The next assay concerns the target T2, Adenosine receptor A2b (Homo sapiens, UniProt P29275).
T2 sequence (P29275 whole entry): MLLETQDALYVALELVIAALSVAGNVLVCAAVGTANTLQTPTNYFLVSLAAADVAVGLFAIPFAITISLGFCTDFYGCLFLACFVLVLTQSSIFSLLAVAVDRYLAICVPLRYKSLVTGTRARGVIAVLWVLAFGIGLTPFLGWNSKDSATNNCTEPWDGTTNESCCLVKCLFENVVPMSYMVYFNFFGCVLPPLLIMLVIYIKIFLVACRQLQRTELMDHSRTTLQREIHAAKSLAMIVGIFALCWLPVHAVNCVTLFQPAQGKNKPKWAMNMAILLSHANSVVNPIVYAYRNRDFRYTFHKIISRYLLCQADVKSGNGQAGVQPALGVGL
Description: Displacement of [3H]DPCPX from human Adenosine A2B receptor expressed in HEK293 cells after 30 mins. Type of assay: cell-based.

For assay [3], the target named is T3, Adenosine receptor A3 (Homo sapiens) (UniProt P0DMS8).
T3 sequence (whole entry): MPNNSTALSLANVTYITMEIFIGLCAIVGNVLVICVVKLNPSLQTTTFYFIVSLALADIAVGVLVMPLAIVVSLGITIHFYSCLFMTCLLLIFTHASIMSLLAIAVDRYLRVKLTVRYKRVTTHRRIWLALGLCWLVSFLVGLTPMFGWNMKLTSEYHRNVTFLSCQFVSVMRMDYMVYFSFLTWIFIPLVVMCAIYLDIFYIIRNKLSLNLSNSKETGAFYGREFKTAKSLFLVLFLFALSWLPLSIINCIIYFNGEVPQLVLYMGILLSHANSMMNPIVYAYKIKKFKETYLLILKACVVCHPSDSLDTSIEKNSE
Description: Displacement of [3H]NECA from human Adenosine A3 receptor expressed in HeLa cells at 1 uM after 180 mins. On the technique in general: In a radioligand displacement assay an active substance lowers the binding of a labelled ligand.

Assay [4] has as its target T4, Adenosine receptor A2b (Homo sapiens) (UniProt P29275).
T4 sequence (whole entry): T2 sequence (P29275 whole entry)
In words: Displacement of [3H]DPCPX from human Adenosine A2B receptor expressed in HEK293 cells at 1 uM after 30 mins. Type of assay: cell-based. The method in brief:
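Membranes from HEK-293 cells expressing human A2B were labelled with 35 nM [3H]DPCPX, with non-specific binding defined by 400 µM NECA, and incubated at 25 °C for 30 min.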

As a reminder, the Ki is a measure of affinity in units of concentration, obtained from inhibition or displacement.

Sequence of Adenosine receptor A2a (Homo sapiens) (P29274 whole entry): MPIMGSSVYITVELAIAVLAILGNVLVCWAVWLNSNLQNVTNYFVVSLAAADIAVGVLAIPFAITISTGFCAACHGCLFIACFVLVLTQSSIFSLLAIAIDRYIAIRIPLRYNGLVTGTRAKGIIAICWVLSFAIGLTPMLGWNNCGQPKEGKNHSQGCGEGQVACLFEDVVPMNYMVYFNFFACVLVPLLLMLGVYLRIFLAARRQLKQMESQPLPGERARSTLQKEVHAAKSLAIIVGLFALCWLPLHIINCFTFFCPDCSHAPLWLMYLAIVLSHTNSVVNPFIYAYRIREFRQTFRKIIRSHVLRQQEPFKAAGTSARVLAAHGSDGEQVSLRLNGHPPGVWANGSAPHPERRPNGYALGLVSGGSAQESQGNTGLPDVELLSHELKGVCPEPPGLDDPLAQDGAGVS

As for `CCOC(=O)C1=C(C)Nc2nc3ccccc3n2C1c1ccoc1` (racemic), the Activity in assay [1] stood at 7%; in assay [2], 11%; in assay [3], 1%. Moreover, the Ki at Adenosine receptor A2b was determined as 0.0206 µM.
With `CC1=C(C(=O)OC(C)C)C(c2ccsc2)n2ccnc2N1` (racemic), the Activity in assay [1] stood at 3%; in assay [2], 1%; in assay [3] it was 1%. The compound also gave an inhibitory constant (Ki) at Adenosine receptor A2b of 0.847 µM.
Turning to `O=C1NC2=C(C(=O)OC2)C(c2cccs2)N1` (racemic), the Activity worked out at 1% in assay [1], 1% in assay [2], 10% in assay [4] and 1% in assay [3].
In the case of `O=C1NC2=C(C(=O)OC2)C(c2ccsc2)N1` (racemic), the Activity was found to be 13% in assay [1], 3% in assay [2], 8% in assay [4] and 2% in assay [3].
In the case of `CCOC(=O)C1=C(C)Nc2nc3ccccc3n2C1c1ccco1` (racemic), the Activity in assay [1] was found to be 5%; in assay [2], 14%; in assay [3], 1%. Moreover, the Ki on Adenosine receptor A2b was 0.012 µM.
`CCOC(=O)C1=C(C)Nc2nccn2C1c1ccoc1` (racemic): the Activity in assay [1] is 2%; in assay [2], 1%; in assay [4], 12%; in assay [3] it was 3%.
For the compound `CC1=C(C(=O)OC(C)C)C(c2cccs2)NC(=O)N1` (stereo not drawn), the Activity in assay [1] amounted to 37%; in assay [2], 19%; in assay [4], 44%; in assay [3] it was 14%.
Turning to `CCOC(=O)C1=C(C)Nc2ncnn2C1c1ccsc1` (racemic), the Activity came to 3% in assay [1], 21% in assay [2] and 2% in assay [3]. For the same compound, the Ki on Adenosine receptor A2b was determined as 0.699 µM.
As for `CCOC(=O)C1=C(C)NC(=O)CC1c1ccoc1` (racemic), the Activity in assay [1] was found to be 9%; in assay [2], 8%; in assay [4] it was 14%; in assay [3] it was 15%.
For `CCOC(=O)C1=C(C)NC(=O)CC1c1ccsc1` (racemic), in that order: 1%, 4%, 12% and 13%.
As for `CCN1CC2=C(C1=O)C(c1ccoc1)NC(=O)N2` (racemic), the Activity amounted to 16% in assay [1], 13% in assay [2], 35% in assay [4] and 17% in assay [3].
In the case of `CC1=C(C(=O)OC(C)C)C(c2ccoc2)n2ccnc2N1` (racemic), the Activity in assay [1] is 1%; in assay [2], 4%; in assay [3] it was 10%. On Adenosine receptor A2b, this compound had a Ki of 0.277 µM.
For the compound `CCOC(=O)C1=C(C)NC(=O)NC1c1ccoc1` (stereo not drawn), the Activity in assay [1] was determined as 21%; in assay [2], 39%; in assay [3], 1%.
Regarding `CC1=C(C(=O)OC(C)C)C(c2ccoc2)NC(=O)N1` (stereo not drawn), the Activity in assay [1] is 25%; in assay [2], 26%; in assay [3], 3%.
With `CCOC(=O)C1=C(C)NC(=O)NC1c1ccco1` (stereo not drawn), the Activity is 18% in assay [1], 41% in assay [2] and 2% in assay [3].
Consider `CCOC(=O)C1=C(C)Nc2ncnn2C1c1ccco1` (racemic), for which the Activity is 15% in assay [1], 20% in assay [2], 3% in assay [4] and 4% in assay [3].
With `CCOC(=O)C1=C(C)NC(=O)NC1c1ccsc1` (stereo not drawn), the Activity in assay [1] turned out to be 22%; in assay [2], 39%; in assay [3], 24%.
`CCN1CC2=C(C1=O)C(c1ccco1)NC(=O)N2` (racemic): the Activity in assay [1] worked out at 7%; in assay [2], 7%; in assay [4], 17%; in assay [3] it was 20%.
For the compound `CCOC(=O)C1=C(C)Nc2ncnn2C1c1cccs1` (racemic), the Activity in assay [1] was found to be 1%; in assay [2], 2%; in assay [4], 15%; in assay [3], 15%.
Regarding `CC1=C(C(=O)OC(C)C)C(c2ccsc2)CC(=O)N1` (racemic), the Activity came to 4% in assay [1], 3% in assay [2], 21% in assay [4] and 20% in assay [3].
Regarding `CCOC(=O)C1=C(C)Nc2nc3ccccc3n2C1c1ccsc1` (racemic), the Activity amounted to 3% in assay [1], 10% in assay [2] and 2% in assay [3]. Further, at Adenosine receptor A2b, the inhibition constant Ki amounted to 0.0297 µM.
For `CCOC(=O)C1=C(C)Nc2ncnn2C1c1ccoc1` (racemic) the same measures were 2%, 1%, 4% and 0.602 µM.
In the case of `O=C1NC2=C(C(=O)OC2)C(c2ccoc2)N1` (racemic), the Activity in assay [1] was 9%; in assay [2] it was 3%; in assay [4], 9%; in assay [3], 1%.
For the compound `CCN1CC2=C(C1=O)C(c1ccsc1)NC(=O)N2` (racemic), the Activity in assay [1] was 27%; in assay [2], 17%; in assay [4], 18%; in assay [3] it was 31%.
Regarding `CC1=C(C(=O)OC(C)C)C(c2cccs2)n2ncnc2N1` (racemic), the Activity worked out at 1% in assay [1], 1% in assay [2], 1% in assay [4] and 3% in assay [3].
On to `CC1=C(C(=O)OC(C)C)C(c2ccco2)CC(=O)N1` (racemic), for which the Activity was 14% in assay [1], 14% in assay [2], 15% in assay [4] and 31% in assay [3].
For the compound `CCOC(=O)C1=C(C)Nc2nccn2C1c1ccsc1` (racemic), the Activity was 1% in assay [1], 3% in assay [2], 10% in assay [4] and 2% in assay [3].
`CC1=C(C(=O)OC(C)C)C(c2ccsc2)n2ncnc2N1` (racemic): the Activity was found to be 3% in assay [1], 2% in assay [2] and 5% in assay [3]. This compound also had a Ki on Adenosine receptor A2b of 0.817 µM.
Take `CCN1CC2=C(C1=O)C(c1cccs1)NC(=O)N2` (racemic): the Activity in assay [1] came to 12%; in assay [2] it was 2%; in assay [4], 28%; in assay [3], 21%.
Regarding `CC1=C(C(=O)OC(C)C)C(c2ccoc2)CC(=O)N1` (racemic), the Activity in assay [1] amounted to 23%; in assay [2] it was 25%; in assay [4], 20%; in assay [3], 24%.
Take `CC1=C(C(=O)OC(C)C)C(c2cccs2)CC(=O)N1` (racemic): the Activity was 2% in assay [1], 1% in assay [2], 3% in assay [4] and 22% in assay [3].
As to `O=C1NC2=C(C(=O)OC2)C(c2ccco2)N1` (racemic), the Activity came to 3% in assay [1], 2% in assay [2], 2% in assay [4] and 3% in assay [3].
Consider `CC1=C(C(=O)OC(C)C)C(c2ccco2)NC(=O)N1` (stereo not drawn), for which the Activity in assay [1] is 20%; in assay [2] it was 30%; in assay [3], 1%.
As to `CC1=C(C(=O)OC(C)C)C(c2ccsc2)NC(=O)N1` (stereo not drawn), the Activity in assay [1] was 26%; in assay [2], 25%; in assay [3] it was 1%.
With `CCOC(=O)C1=C(C)NC(=O)NC1c1cccs1` (stereo not drawn), the Activity in assay [1] is 1%; in assay [2], 33%; in assay [4], 44%; in assay [3], 1%.
On to `CCOC(=O)C1=C(C)NC(=O)CC1c1cccs1` (racemic), for which the Activity in assay [1] is 16%; in assay [2] it was 11%; in assay [4] it was 18%; in assay [3], 21%.
